According to ChEMBL document CHEMBL1914423, “New imidazo[2,1-b]thiazole derivatives: synthesis, in vitro anticancer evaluation, and in silico studies” (Eur J Med Chem, 2011):

Tests used:
Assay type in all cases: functional
NCI-H23 = experiment: Anticancer activity against human NCI-H23 cells after 48 hrs by SRB assay; conditions: NCI-H23, 48 h
KM12 = experiment: Anticancer activity against human KM12 cells after 48 hrs by SRB assay; conditions: KM12, 48 h
Procedure, shortened: (§1)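 NCI five-dose screen. Cells in RPMI 1640 with 5% FBS and 2 mM L-glutamine, seeded at 5000–40,000 cells/well according to doubling time, then pre-incubated 24 h at 37 °C in 5% CO2. Drugs dissolved in DMSO, five concentrations by 10-fold or 1/2-log dilution. Cells fixed with TCA, SRB-stained, A515 read. IC50 solved from [(Ti−Tz)/(C−Tz)]×100 = 50.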

DU-145 = experiment: Anticancer activity against human DU145 cells after 48 hrs by SRB assay; conditions: DU-145, 48 h; procedure, shortened: as §1
LOX IMVI = experiment: Anticancer activity against human LOXIMVI cells after 48 hrs by SRB assay; procedure, shortened: as §1
SF-295 = experiment: Anticancer activity against human SF295 cells after 48 hrs by SRB assay; conditions: SF-295, 48 h
MDA-MB-435 = experiment: Anticancer activity against human MDA-MB-435 cells after 48 hrs by SRB assay; conditions: MDA-MB-435, 48 h; procedure, shortened: as §1
Malme-3M = experiment: Anticancer activity against human MALME-3M cells after 48 hrs by SRB assay; procedure, shortened: as §1
SK-MEL-5 = experiment: Anticancer activity against human SK-MEL-5 cells after 48 hrs by SRB assay; conditions: SK-MEL-5, 48 h
HCT-15 = experiment: Anticancer activity against human HCT15 cells after 48 hrs by SRB assay; conditions: HCT-15, 48 h; procedure, shortened: as §1
CCRF-CEM = experiment: Anticancer activity against human CCRF-CEM cells after 48 hrs by SRB assay; procedure, shortened: as §1
HOP-62 = experiment: Anticancer activity against human HOP62 cells after 48 hrs by SRB assay; conditions: HOP-62, 48 h; procedure, shortened: as §1
[1] = Anticancer activity against human Hs 578T cells after 48 hrs by SRB assay; procedure, shortened: as §1
NCI/ADR-RES = experiment: Anticancer activity against human NCI/ADR-RES cells after 48 hrs by SRB assay
CAKI-1 = experiment: Anticancer activity against human Caki1 cells after 48 hrs by SRB assay; conditions: CAKI-1, 48 h; procedure, shortened: as §1
SF-268 = experiment: Anticancer activity against human SF268 cells after 48 hrs by SRB assay; conditions: SF-268, 48 h
M14 = experiment: Anticancer activity against human M14 cells after 48 hrs by SRB assay; conditions: M14, 48 h; procedure, shortened: as §1
SN12C = experiment: Anticancer activity against human SN12C cells after 48 hrs by SRB assay
SR = experiment: Anticancer activity against human SR cells after 48 hrs by SRB assay
Procedure, shortened: (§2)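 NCI-60 five-dose mode: cells in RPMI 1640 with 5% FBS and 2 mM glutamine, plated at 5000–40,000 cells/well, and preincubated 24 h, with time-zero plates TCA-fixed. Drug given at five concentrations (10-fold or ½-log serial dilutions). Cold TCA fixation 60 min at 4 °C, SRB stain, Tris solubilization, A515. IC50 taken where [(Ti−Tz)/(C−Tz)]×100 = 50.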

MDA-MB-468 = experiment: Anticancer activity against human MDA-MB-468 cells after 48 hrs by SRB assay; conditions: MDA-MB-468, 48 h
K562 = experiment: Anticancer activity against human K562 cells after 48 hrs by SRB assay; conditions: K562, 48 h; procedure, shortened: as §1
HT-29 = experiment: Anticancer activity against human HT-29 cells after 48 hrs by SRB assay; conditions: HT-29, 48 h; procedure, shortened: as §1
UACC-257 = experiment: Anticancer activity against human UACC257 cells after 48 hrs by SRB assay; conditions: UACC-257, 48 h; procedure, shortened: as §2
T47D = experiment: Anticancer activity against human T47D cells after 48 hrs by SRB assay; procedure, shortened: as §2
MOLT-4 = experiment: Anticancer activity against human MOLT4 cells after 48 hrs by SRB assay; conditions: MOLT-4, 48 h
TK-10 = experiment: Anticancer activity against human TK10 cells after 48 hrs by SRB assay; conditions: TK-10, 48 h; procedure, shortened: as §2
RPMI-8226 = experiment: Anticancer activity against human RPMI8226 cells after 48 hrs by SRB assay; conditions: RPMI-8226, 48 h
COLO 205 = experiment: Anticancer activity against human COLO205 cells after 48 hrs by SRB assay; conditions: COLO 205, 48 h; procedure, shortened: as §1
SF-539 = experiment: Anticancer activity against human SF539 cells after 48 hrs by SRB assay; conditions: SF-539, 48 h
NCI-H460 = experiment: Anticancer activity against human NCI-H460 cells after 48 hrs by SRB assay; conditions: NCI-H460, 48 h
NCI-H322M = experiment: Anticancer activity against human NCI-H322M cells after 48 hrs by SRB assay
[2] = read-out: LC50 (the source's name)

O=C(NCCNc1nccc(-c2c(-c3cccc(O)c3)nc3sccn23)n1)Nc1cccc(C(F)(F)F)c1
GI50 (NCI-H23): 4.62 µM | LC50 (50% lethal concentration) (NCI-H23): > 100 µM | TGI (NCI-H23): 32.5 µM | GI50 (KM12): 2.78 µM | TGI (KM12): 6.98 µM | CC50 (KM12; [2]): 29.9 µM | GI50 (DU-145): 5.37 µM | TGI (DU-145): 30 µM | CC50 (DU-145; [2]): > 100 µM | GI50 (LOX IMVI): 4.05 µM | TGI (LOX IMVI): 26.2 µM | CC50 (LOX IMVI; [2]): > 100 µM | GI50 (SF-295): 4.16 µM | TGI (SF-295): 29.7 µM | CC50 (SF-295; [2]): > 100 µM | GI50 (MDA-MB-435): 2.04 µM | TGI (MDA-MB-435): 4.94 µM | CC50 (MDA-MB-435; [2]): 41 µM | GI50 (Malme-3M): 2.09 µM | TGI (Malme-3M): 7.3 µM | CC50 (Malme-3M; [2]): 50.7 µM | GI50 (SK-MEL-5): 2.62 µM | TGI (SK-MEL-5): 8.43 µM | CC50 (SK-MEL-5; [2]): 28.9 µM | GI50 (HCT-15): 4.26 µM | TGI (HCT-15): 24.1 µM | CC50 (HCT-15; [2]): > 100 µM | GI50 (CCRF-CEM): 3.25 µM | TGI (CCRF-CEM): 13.7 µM | CC50 (CCRF-CEM; [2]): > 100 µM | GI50 (HOP-62): 8.33 µM | LC50 (concentration killing 50% of starting cells) (HOP-62): 61 µM | TGI (HOP-62): 23.4 µM | GI50 [1]: 3.56 µM | TGI [1]: 17.8 µM | CC50 [1, 2]: > 100 µM | GI50 (NCI/ADR-RES): 26.9 µM | TGI (NCI/ADR-RES): > 100 µM | CC50 (NCI/ADR-RES; [2]): > 100 µM | GI50 (CAKI-1): 14.2 µM | TGI (CAKI-1): 50.5 µM | CC50 (CAKI-1; [2]): > 100 µM | GI50 (SF-268): 3.45 µM | TGI (SF-268): 14.6 µM | CC50 (SF-268; [2]): > 100 µM | GI50 (M14): 1.79 µM | TGI (M14): 3.39 µM | CC50 (M14; [2]): 6.41 µM | GI50 (SN12C): 3.42 µM | TGI (SN12C): 20 µM | CC50 (SN12C; [2]): > 100 µM | GI50 (SR): 6.08 µM | TGI (SR): 40 µM | CC50 (SR; [2]): > 100 µM | GI50 (MDA-MB-468): 1.67 µM | TGI (MDA-MB-468): 3.33 µM | CC50 (MDA-MB-468; [2]): 6.67 µM | GI50 (K562): 3.42 µM | TGI (K562): 57.1 µM | CC50 (K562; [2]): > 100 µM | GI50 (HT-29): 3.45 µM | TGI (HT-29): 10.8 µM | CC50 (HT-29; [2]): 49.9 µM | GI50 (UACC-257): 2.51 µM | TGI (UACC-257): 6.94 µM | CC50 (UACC-257; [2]): 59.8 µM | GI50 (T47D): 6.52 µM | TGI (T47D): 25.6 µM | CC50 (T47D; [2]): 97.1 µM | GI50 (MOLT-4): 3.6 µM | TGI (MOLT-4): 14.6 µM | CC50 (MOLT-4; [2]): > 100 µM | GI50 (TK-10): 3.66 µM | TGI (TK-10): 11.1 µM | CC50 (TK-10; [2]): 94.5 µM | GI50 (RPMI-8226): 2.52 µM | LC50 (RPMI-8226): > 100 µM | TGI (RPMI-8226): 5.46 µM | GI50 (COLO 205): 3.36 µM | TGI (COLO 205): 12 µM | CC50 (COLO 205; [2]): 59.5 µM | GI50 (SF-539): 13.1 µM | TGI (SF-539): 36.9 µM | CC50 (SF-539; [2]): > 100 µM | GI50 (NCI-H460): 4.79 µM | LC50 (NCI-H460): 83.5 µM | TGI (NCI-H460): 20.8 µM | GI50 (NCI-H322M): 6.13 µM | TGI (NCI-H322M): 26 µM | CC50 (NCI-H322M; [2]): > 100 µM
